Compound activity from PubChem.
The list is not random: actives were taken first. Their share in the collection is about 2.9%.
NRP1-CendR mod – alters CendR peptide binding to human NRP-1; O14786; FAM-RPARPAR peptide binding to NRP-1, fluorescence polarization; inhibition, % at 25 µM; 360,000 tested, 0.85% active;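 active = inhibition or corrected inhibition above about 18%, plus a signal ratio from 0.5 to 1.5, limit read from the data, passing the limit was not always enough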
Arr AP2 block – blocks beta-arrestin peptide binding to AP2 adaptin | FITC-arrestin peptide / GST-AP2 beads, flow cytometry; AP2 beta2 appendage carries R879A mutation | AID 504490 | 340,000 tested, 0.31% active | inhibition, % at 10 µM;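 active = inhibition above a set limit, near 3 SD of compounds lacking own fluorescence, cut at about 54% in these data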;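 note: plate controls were DMSO wells for no effect and 5 µM unlabelled arrestin peptide for full effect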
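Assay system: GST-AP2 R879A bound to glutathione beads, E. coli-expressed; Medium: PBS with 0.05% Tween 20 and 0.1% BSA; Also added: fluorescein-tagged arrestin peptide at 50 nM final; Timing: 12 min plus 1 h, RT; Measured by: flow cytometry, FL1 (488/535 nm); Evaluation: percent drop in bead-associated FITC signal.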
ADAM10 inh – inhibits human ADAM10; O14672; recombinant ADAM10, EDANS/DABCYL FRET peptide cleavage, 3 h; inhibition, % at 7 µM; 370,000 tested, 0.62% active; AID 720582;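 active = inhibition above a per-campaign cutoff equal to the mean of compounds falling between control-based bounds plus 3 SD, cut at about 20% in these data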;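 note: 0% = DMSO wells while the 100% control is not disclosed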
FAS TE block – inhibitors of human fatty acid synthase thioesterase domain | P49327 | recombinant FAS-TE, OMFH fluorogenic substrate, fluorescence endpoint | inhibition, % at 15 µM | 360,000 tested, 0.67% active | AID 602261;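 active = compounds whose normalised, plate-corrected inhibition of enzyme fluorescence in the single-dose primary screen is 50% or more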;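 note: 0% = DMSO with enzyme and 100% = substrate without enzyme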
CaV13 ICDI inh – Primary screen for inhibitors of IQ motif and Ca2+-dependent inactivation inhibitor domain binding in CACNA1D, Förster resonance energy transfer in living cells, …. HEK cells, CFP/YFP FRET ICDI-IQ, plate reader, 10 min; percent FRET-ratio fall versus neutral wells. inhibition, % at 12.3 µM. 340,000 tested, 0.098% active. AID 743397;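 active = mean replicate inhibition of at least 30% and at least 1% of replicates passing that level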;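 note: 0% = median of the neutral control wells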
ADAM17 inh – ADAM17 inhibition, QFRET primary screen; 370,000 tested, 0.83% active; inhibition, % at 6.95 µM; recombinant ADAM17, EDANS/DABCYL FRET peptide cleavage; P78536; AID 720648;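 active = inhibition above the mean of compounds lying between control limits plus 3 SD, set per campaign, cut at about 8.5% in these data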;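 note: 0% = DMSO-only wells as the low control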
The depositor's hits bear a star; i = inactive; x = not tested or not shown; + = active, no number.

SMILES	NRP1-CendR mod	Arr AP2 block	ADAM10 inh	FAS TE block	CaV13 ICDI inh	ADAM17 inh
O=C(c1ccc(-c2cccc(C(F)(F)F)c2)o1)N1CCCC(C(F)(F)F)C1 (stereo not given)	21.5*	-0.8	4.2	30.3	-3.9	3.5
Cc1cc(SCC(=O)c2ccccc2)nc(C)n1	26.1*	1.1	11.2	-3.3	-6.0	1.8
O=Nc1ccc(Cl)cn1	x	x	-43.5	x	-3.9	-11.4
Cn1c(N)c(C(=O)COC(=O)/C=C/c2ccc(Cl)c(Cl)c2)c(=O)n(C)c1=O	25.3*	-11.0	-8.8	4.8	-6.1	-2.3
O=C(O)c1cc(NCc2ccc(F)cc2)ccc1N1CCOCC1	46.3*	5.3	-63.4	-1.2	x	-23.1
COc1cc(C#N)ccc1OC(=O)Cc1cc(OC)c(OC)c(OC)c1	24.7*	6.5	-11.3	-7.0	-2.3	-0.3
Cc1nc2ccc(NS(=O)(=O)c3c(F)cc(F)cc3Br)cc2s1	-26.9	-0.9	-5.9	-5.1	-7.6	-0.2
Cc1ccc2nc3c(cc(S(=O)(=O)c4ccccc4)c(=N)n3Cc3ccco3)c(=O)n2c1	-30.2	25.7	i	24.1	+	i
O=C1COc2ccccc2C(c2nc3ccccc3[nH]2)N1Cc1ccccc1 (stereo not given)	1.3	x	2.6	-7.6	-6.8	-2.2
Cc1cc(C(=O)COC(=O)Cn2c(C(F)(F)F)nc3ccccc32)c(C)n1Cc1ccco1	20.0*	1.0	4.3	13.1	-4.6	-5.9
Cc1cc(SCC(=O)O)nc2ccccc12	6.5	18.8	-13.5	-3.6	-8.4	-4.4
Cc1ccc(C(=O)Oc2oc(-c3ccccc3)nc2C=Nc2ccc(N(C)C)cc2)cc1	-3.4	x	-15.4	-16.7	-2.6	-3.8
CC1(C(=O)NS(=O)(=O)C2CC2)CCCN(C(=O)c2ccc(C(F)(F)F)cc2)C1 (stereo not given)	-0.1	x	-4.5	-2.5	-4.8	-2.4
Cc1ccc(S(=O)(=O)N2CCOCC2)cc1NCC(=O)Nc1ccc(OC(F)(F)F)cc1	19.8*	-3.8	-9.1	-13.5	-6.2	2.3
Cc1cc(C)cc(N(C(=O)CNC(=O)c2ccco2)C(C(=O)NC2CCCCC2)c2ccncc2)c1 (stereo not given)	21.5*	-10.2	-3.7	-0.8	-5.2	-3.6
CCN(CC)CC(=O)Nc1ccc(-c2nc3cc(NC(=O)CN(CC)CC)ccc3o2)cc1	17.4*	-9.9	-454.8	-6.3	0.0	-140.3
O=C(NNS(=O)(=O)c1ccccc1[N+](=O)[O-])c1cc2ccccc2cc1O	23.3*	4.3	-23.9	0.4	-3.9	-1.9
COC(=O)CCC(=O)OC1(C)C(=O)C=C2C=C(C3CC3)N(C(CO)CO)C=C2C1=O (stereo not given)	26.6*	7.7	-24.1	-8.7	-6.7	-8.7
COc1ccc(NC(=O)Nc2ccc(Br)cn2)cc1OC	47.3*	9.4	4.5	-7.4	-4.4	2.9
C=CC#CC[N+]1(CC#Cc2ccccc2)CCOCC1	20.6*	-213.2	-10.4	-8.1	-4.3	-5.6
Cc1cc(C(=O)N[C@H](c2ccccc2)[C@@]2(C)C[C@@H]2[C@@H](C)C(=O)Nc2ccc3ccccc3c2)n(C)n1	-7.8	16.4	28.1*	19.8	-6.0	12.7*
Cc1cccc(C2=NN(c3ccc(Br)cc3)[C@@H](C(=O)N3CCOC3=O)[C@@H]2c2ccc(F)cc2)c1	-1.2	2.1	i	74.0*	-3.7	-208.5
Brc1ccc(C2C3=C(Nc4ncnn42)c2ccccc2OC3c2ccncc2)cc1 (stereo not given)	-0.3	-12.7	-308.2	15.2	-4.5	-78.4
Cc1nn(Cc2noc(C(=O)NCCc3ccccn3)n2)c(C)c1Br	2.3	6.6	14.7	-3.1	-3.6	0.9
Cc1nn(-c2ccccc2)c2sc(C(=O)O)cc12	-4.0	9.4	-25.5	-4.0	-9.5	-5.9
SMILES	NRP1-CendR mod	Arr AP2 block	ADAM10 inh	FAS TE block	CaV13 ICDI inh	ADAM17 inh
O=C(Nc1nnc(C2=COCCO2)o1)c1cccc([N+](=O)[O-])c1	7.0	-2.0	2.5	-4.2	-2.9	-1.6
Cn1ccnc1C(=O)O[C@@H]1CCC[C@@]2(C(=O)N(Cc3ccccc3)c3ccccc32)[C@H]1NC(=O)CCc1ccccc1	x	x	7.4	x	x	3.2
CC(=O)NC(=O)c1cnn(-c2ccccc2)c1N	36.4*	44.8	5.5	-1.9	-4.8	-1.8
CCOc1ccccc1NC(=O)C(Sc1ccccc1)c1ccccc1 (stereo not given)	26.6*	10.1	5.8	27.8	x	1.0
COc1cccc(CC(=O)OCC(=O)N(C)CC(=O)Nc2ccccc2Cl)c1	19.9*	-11.1	-1.9	2.1	-5.6	-1.6
C[C@@H]1CN([C@H](C)CO)C(=O)CCCn2nncc2CO[C@H]1CN(C)C(=O)Nc1cccc2ccccc12	13.5	x	-241.2	-5.0	-3.6	-53.6
N#Cc1c(N)nc2c(c1-c1ccc(Br)s1)CCCC2	-21.6	-15.4	-3.8	-1.8	-5.7	-1.9
Cc1cc2cc3c(=O)[nH]c(=O)nc-3n(CC(O)C(O)C(O)CO)c2cc1C (stereo not given)	25.1*	24.1	i	-2.6	-0.5	i
O=C1[C@H]2[C@@H](c3ccc(Cl)cc3)N3C(=O)N(c4cccc(F)c4)C(=O)[C@@]3(Cc3ccc(Cl)cc3)[C@H]2C(=O)N1C1CCCCC1	23.7	23.0	x	95.8*	x	x
CCN1CCN(C(c2cccs2)C(C)NC(=O)c2ccccc2F)CC1 (stereo not given)	25.3*	-0.2	-6.1	-8.3	-6.7	-1.5
C[C@H]1Cn2cnc(C(=O)NCc3ccc(CNC(=O)OC(C)(C)C)cc3)c2C(=O)N1	-6.1	x	-4.3	-11.6	-3.5	2.7
CN(C)c1ncnc2c1ncn2C1CCCO1 (stereo not given)	26.2*	6.7	-8.8	-3.8	-5.7	-3.4
CC(CC(=O)Nc1ccc2c(c1)c(=O)n(C)n2Cc1ccc(F)cc1)C(F)(F)F (stereo not given)	-10.5	x	i	-2.8	-5.1	i
CCOc1cc(C2C3=C(CCCC3=O)OC3=C2C(=O)CCC3)cc([N+](=O)[O-])c1O	26.2*	-11.8	5.0	-3.6	-4.5	2.2
C=CC[C@@H](CC(=O)N(CCO)Cc1ccccc1)C(=O)N[C@H](COC(=O)[C@@H](CC=C)Cc1ccc(F)cc1)Cc1ccccc1	11.9	26.7	32.6*	19.7	-5.0	13.9*
Cc1ccc(N(CC(=O)Nc2ccccc2C(=O)NCc2ccco2)S(=O)(=O)c2ccccc2)cc1C	-4.5	-0.7	4.3	27.6	x	-5.9
COc1ccc(NC(=O)c2ccc(CN(c3cc(Cl)ccc3C)S(=O)(=O)c3ccccc3)cc2)cc1OC	-1.6	0.8	4.1	62.2*	x	1.9
COc1nc(Cl)cn(-c2ccc(C)cc2)c1=O	-8.1	-1.9	-4.2	-10.0	-3.5	-2.5
